Experimental data: article PMC3880591 (Journal of medicinal chemistry, 2013)
Like-named read-outs stand apart in the source and are kept apart here.

Columns and labels:
[1] = system: Male Sprague Dawley rats; assay: Intracranial self-stimulation; format: in vivo, rat; settings: i.p., measured for 1 hr; for Effect on ICSS thresholds: butorphan 0.25-4.0 mg/kg, 8 1.0-30.0 mg/kg
How it was run: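 Rats carried monopolar electrodes in the medial forebrain bundle (lateral hypothalamus). They were trained on FR1 at 141 Hz (500 ms trains) by the rate-frequency method until thresholds were stable (±10%, 4 days); N=6 per cohort. Baseline was the mean of the last two of three 15-min functions. Ascending i.p. doses were given in 20% DMSO/water or 0.9% saline, then four 15-min trials. Output was percent of baseline, by two-way repeated-measures ANOVA with Tukey.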

[2] = system: rats; settings: ref 10b; cited from earlier work
[3] = system: morphine dependent monkeys; settings: more potent (in contrast to cyclorphan); cited from earlier work
[4] = system: mice; settings: cited from earlier work
[5] = target: T1, human KOR (Homo sapiens, UniProt P41145); settings: cited from earlier work
[6] = target: T2, human MOR (Homo sapiens, UniProt P35372); settings: from [35S]GTPγS stimulation and inhibition data; cited from earlier work
[7] = target: T1, human KOR; settings: from [35S]GTPγS stimulation and inhibition data; cited from earlier work
[8] = target: T1, human KOR; assay: Stimulation/inhibition of [35S]GTPγS binding mediated by the KOR; format: biochemical; settings: from [35S]GTPγS stimulation and inhibition data
How it was run: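 CHO membranes stably expressing human KOR (15 μg protein/tube) were incubated 60 min at 30 °C with 12 concentrations of test compound in 50 mM Tris–HCl, 3 mM MgCl2, 100 mM NaCl, 0.2 mM EGTA, pH 7.4, with 3 μM GDP and […] [35S]GTPγS. Antagonism was tested against 30 nM U50,488. Nonspecific binding used 10 μM GTPγS. After filtration and counting, results were expressed as % stimulation over basal; ≥3 experiments, triplicate.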

[9] = target: T2, human MOR; assay: Stimulation/inhibition of [35S]GTPγS binding mediated by the MOR; format: biochemical; settings: from [35S]GTPγS stimulation and inhibition data
How it was run: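 Membranes from CHO cells stably expressing human MOR (7.5 μg protein/tube) were incubated 60 min at 30 °C with 12 test compound concentrations in 50 mM Tris–HCl, 3 mM MgCl2, 100 mM NaCl, 0.2 mM EGTA, pH 7.4, plus 3 μM GDP and 80 pmol [35S]GTPγS. Antagonist mode used 200 nM DAMGO. Nonspecific binding was defined with 10 μM GTPγS. Filter-bound counts were given as % stimulation over basal; at least three experiments in triplicate.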

[10] = system: rhesus monkeys; settings: cited from earlier work

T1 sequence (P41145 whole entry): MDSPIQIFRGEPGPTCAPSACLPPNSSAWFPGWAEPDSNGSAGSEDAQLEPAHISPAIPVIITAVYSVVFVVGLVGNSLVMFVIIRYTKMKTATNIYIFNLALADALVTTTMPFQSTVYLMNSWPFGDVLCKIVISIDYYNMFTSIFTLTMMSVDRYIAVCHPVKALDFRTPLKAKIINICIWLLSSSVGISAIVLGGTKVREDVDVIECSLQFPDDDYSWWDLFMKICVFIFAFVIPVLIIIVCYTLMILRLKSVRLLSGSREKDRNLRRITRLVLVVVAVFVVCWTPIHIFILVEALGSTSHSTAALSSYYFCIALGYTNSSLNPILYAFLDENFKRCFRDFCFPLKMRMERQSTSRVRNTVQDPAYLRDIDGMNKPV
T2 sequence (P35372 whole entry): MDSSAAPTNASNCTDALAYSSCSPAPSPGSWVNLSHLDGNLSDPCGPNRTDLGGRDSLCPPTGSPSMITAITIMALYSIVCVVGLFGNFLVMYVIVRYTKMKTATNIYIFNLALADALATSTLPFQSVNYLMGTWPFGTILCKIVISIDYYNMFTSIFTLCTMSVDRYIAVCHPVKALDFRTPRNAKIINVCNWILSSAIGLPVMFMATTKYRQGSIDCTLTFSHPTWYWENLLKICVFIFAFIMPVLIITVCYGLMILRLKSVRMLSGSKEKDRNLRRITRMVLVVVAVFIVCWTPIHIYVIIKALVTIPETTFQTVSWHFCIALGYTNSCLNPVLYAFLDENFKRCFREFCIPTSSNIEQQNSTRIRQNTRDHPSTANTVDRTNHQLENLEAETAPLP

Oc1ccc2c(c1)[C@@]13CCCC[C@H]1[C@@H](C2)N(CC1CCC1)CC3 [Butorphan]
Effect on maximum rates of responding ([1]; 4.0 mg/kg): significantly decreased rates of responding | Effect on ICSS thresholds [1]: no significant effect | Antinociception in the warm-water tail flick test [2]: full antinociception | Potency in suppressing abstinence [3]: 40 times

CCNc1nc2cc3c(cc2s1)C[C@@H]1[C@@H]2CCCC[C@]32CCN1CC1CC1 [Compound 1c]
Effect on morphine sensitization [4]: inhibited morphine sensitization

COc1ccc2c(c1)[C@]13CCN(CC4CC4)[C@H](C2)[C@@H]1Cc1sc(N)nc1C3 [Compound 7]
Selectivity δ/κ ([5]; ratio of Ki values): 7 | Pharmacological properties at the MOR (agonist/antagonist) [6]: agonist and antagonist properties | Pharmacological properties at the KOR (agonist/antagonist) [7]: full agonists

Nc1nc2c(s1)C[C@H]1[C@H]3Cc4ccc(O)cc4[C@@]1(CCN3CC1CC1)C2 [Compound 8]
Effect on ICSS thresholds [1]: no significant effect | Ki ([5]; read-out: Ki [3H]U69,593 (κ), CHO membranes, human KOR, ± SEM): 0.072 ± 0.0039 nM | Pharmacological properties at the KOR (agonist/antagonist) [7]: both agonist and antagonist properties

COc1ccc2c(c1)[C@]13CCN(CC4CC4)[C@H](C2)[C@@H]1Cc1sc(NC(C)=O)nc1C3 [Compound 10, 6,7-(2-N-Acetyl)aminothiazolo-N-cyclopropylmethyl-3-methoxymorphinan]
Pharmacological properties at the KOR (agonist/antagonist) [8]: full agonists | Pharmacological properties at the MOR (agonist/antagonist) [9]: agonist and antagonist properties

CNc1nc2c(s1)C[C@H]1[C@H]3Cc4ccc(OC)cc4[C@@]1(CCN3CC1CC1)C2 [Compound 11, 6,7-(2-N-Methyl)aminothiazolo-N-cyclopropylmethyl-3-methoxymorphinan]
Pharmacological properties at the KOR (agonist/antagonist) [8]: full agonists | Pharmacological properties at the MOR (agonist/antagonist) [9]: agonist and antagonist properties

Oc1ccc2c(c1)[C@@]13CCCC[C@H]1[C@@H](C2)N(CC1CC1)CC3 [Cyclorphan]
Antinociception in the warm-water tail flick test [2]: partial effect | Effect on cocaine self-administration [10]: reduced cocaine self-administration
